Measured values published in PubChem BioAssay AID624105 (Broad Institute, 2012).
Active and inactive are the calls of the source.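 Rule for the calls: active = growth reading drops at least 35% at both 405 and 600 nm in duplicate, reached below 10 µM; inactive = the rest, including effects in the opposite direction.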

System: not listed separately
Assay: efflux-deficient P. aeruginosa growth delay, iron chelation, dose response, PAK mexAB-OprM pump mutant, OD600, dry powder (AID 624105)
Conditions: P. aeruginosa PAK mexAB-oprM +EDDHA growth, OD600, 28 h; at 100 µM (top of the series)
Outline: (§1)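 Material: Pseudomonas aeruginosa PAK strain lacking the mexAB-oprM efflux pump; times: 28 h exposure, 30 °C; compound: 15 nM to 100 µM final; medium: succinate M9, pH 7.0, with 2 µM EDDHA iron chelator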

Compound | growth change, negative = inhibition
CCCCC(C#N)c1ccccn1 (centres undefined) | -13.4% (inactive)
CN(C)CCCC(C#N)c1ccc(Cl)cc1 (centres undefined) | -3.26% (inactive)
Clc1ccc(C(c2cccc(Cl)n2)c2nn[nH]n2)cc1 (centres undefined) | 11.1% (inactive)
COCCOCCC(C#N)c1ccc(Cl)cc1 (centres undefined) | -6.59% (inactive)
N#CC(c1ccc(C(F)(F)F)c(Cl)n1)c1ccccc1OC(F)(F)F (centres undefined) | -14.9% (inactive)

System: P. aeruginosa PAK mexAB-oprM +EDDHA growth, OD600, 28 h
Assay: as above
Conditions: not given
Outline: as §1

Compound | AC35
N#CC(c1ccc(Cl)cc1)N1CCCC1 (centres undefined) | > 100 µM (inactive)
N#CC(c1ccc(F)cc1)c1cccc(C(F)(F)F)n1 (centres undefined) | 6.72 µM
N#CC(c1cccc(C(F)(F)F)n1)c1ccc(Cl)cc1F (centres undefined) | 8.69 µM
N#CC(c1ccc(Cl)cc1)c1ccccn1 (centres undefined) | 31 µM
COCCOCCC(C#N)c1ccc(F)cc1 (centres undefined) | 51.9 µM
N#CC(c1ccc(Cl)cc1)c1cccc(C(F)(F)F)n1 (centres undefined) | 12 µM
N#CC(c1ccc(Cl)cc1)c1ncccc1Cl (centres undefined) | 6.05 µM
CN(C)CCCC(C#N)c1ccc(F)cc1 (centres undefined) | 49.5 µM
COCCC(C#N)c1ccc(F)cc1 (centres undefined) | 95.8 µM
N#CC(c1ccc(F)cc1)c1cccc(Cl)n1 (centres undefined) | 11.5 µM
N#CC(c1ccc(Cl)cc1)c1cccc(Cl)n1 (centres undefined) | 8.36 µM
N#Cc1cccc(C(C#N)c2ccc(F)cc2)n1 (centres undefined) | 54.9 µM
N#CC(c1cccc(Cl)n1)c1ccc(Cl)cc1F (centres undefined) | 7.15 µM
CCCCC(C#N)c1ccc(F)cn1 (centres undefined) | 51.7 µM
